Read-outs that look alike come from different tables or passages of the source.

For experiment [1], the system named is c-Jun-driven gene Cyclin D1. Description: Cell-based assay of c-Jun-driven gene Cyclin D1 expression. The following applies: SI Figure 7.
The target of experiment [2] is Fl-KID-GACKIX complex (GACKIX domain of CBP/p300) (Mus musculus, UniProt P45481). Nature of the experiment: Fluorescence polarization inhibition of the Fl-KID-GACKIX complex. Type of experiment: binding. Summed up:
(§1)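 Test compound added at increasing concentrations to the preformed GACKIX domain complex with either fluorescein-tagged MLL activation-domain peptide or fluorescein-tagged pKID peptide. Displacement was tracked as the change in fluorescence polarization.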
(In general: Fluorescence polarisation rises when a labelled molecule tumbles more slowly, as on binding a larger partner.)

For experiment [3], the target named is MLL-GACKIX complex (GACKIX domain of CBP/p300) (Mus musculus, UniProt P45481). It counts as binding. Summed up:
as §1

For experiment [4], the target named is GACKIX domain of CBP/p300 (Mus musculus, UniProt P45481). Description: Ligand-detected 1D 1H-NMR binding to GACKIX with MLL and KID peptide competition. Particulars: sekikaic acid 15 μM, GACKIX 5 μM, MLL and pKID peptide 15 μM each. Summed up:
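Aromatic 1H resonances of the test compound (15 μM) were recorded alone and after adding GACKIX (5 μM). MLL and pKID peptides (15 μM each) were then added singly or together. Resonance positions were compared with the unbound-state spectrum to judge reversal of binding.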

The target of another experiment is T1, VP2-Med15(107-357) (Saccharomyces cerevisiae, UniProt P19659).
T1 sequence (P19659 107-357): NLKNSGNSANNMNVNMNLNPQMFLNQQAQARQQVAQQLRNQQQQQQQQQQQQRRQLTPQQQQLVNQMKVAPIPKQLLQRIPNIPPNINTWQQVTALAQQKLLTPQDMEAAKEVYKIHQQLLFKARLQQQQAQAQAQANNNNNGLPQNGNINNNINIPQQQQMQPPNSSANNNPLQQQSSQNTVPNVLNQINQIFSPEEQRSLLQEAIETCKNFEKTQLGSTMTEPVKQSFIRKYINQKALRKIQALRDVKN
Nature of the experiment: Competitive FP binding assay of VP2 with Med15. The following applies: specificity.

MLL-GACKIX complex (GACKIX domain of CBP/p300), sequence (P45481 586-665 limits assumed, one chain of several): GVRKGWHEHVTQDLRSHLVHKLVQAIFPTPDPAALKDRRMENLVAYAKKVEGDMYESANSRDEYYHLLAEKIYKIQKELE
Fl-KID-GACKIX complex (GACKIX domain of CBP/p300), sequence (P45481 586-665 limits assumed, one chain of several): as above
GACKIX domain of CBP/p300, sequence (P45481 586-665 limits assumed): as the sequence (P45481 586-665 limits assumed, one chain of several) above

In the case of `Cc1cc(OC(=O)c2c(C)cc(O)cc2O)cc(O)c1C(=O)O` [lecanoric acid, reference compound], the “Effect on expression of c-Jun-driven gene Cyclin D1 in cells” value (“Effect on expression” below) in experiment [1] was “no effect”. In addition, the “Inhibition of Fl-KID binding to GACKIX (in words)” value in experiment [2] (competitive FP binding assay) was “unable to significantly inhibit”. Also, the “Inhibition of Fl-MLL binding to GACKIX (in words)” value in experiment [3] (competitive FP binding assay) is given as “unable to significantly inhibit”.

As to `CCCCCc1c2c(cc(O)c1C(=O)O)OC(=O)c1c(cc(OC)cc1C(=O)CCCC)O2` [lobaric acid], the “Effect on expression” value in experiment [1] is on record as “dose dependent down regulation”. Further, the IC50 stood at 25 µM in experiment [2] and 17 µM in experiment [3].

For the molecule `CCCc1cc(OC)cc(O)c1C(=O)Oc1c(OC)cc(CCC)c(C(=O)O)c1O` [sekikaic acid], the “Effect on expression” value in experiment [1] was “dose dependent down regulation”. For the same molecule, the “Reversibility of binding to GACKIX” value in experiment [4] is on record as “reversible”. Also, the IC50 in experiment [3] (read-out: IC50, inhibition of the MLL-GACKIX complex, FP, fluorescein-tagged MLL) was 34 µM. The “Inhibition of VP2-Med15(107-357) (in words)” value at VP2-Med15(107-357) is on record as “did not significantly inhibit”.

The IC50 is the point on the concentration scale where inhibition reaches its midpoint.
